Data set [1] deals with Bacillus subtilis. The data set is described as follows: Disruption of inner membrane integrity in Bacillus subtilis 168 ATCC 23857 measured by luciferase based bioluminescence assay. The data set is classed as functional. The gist of the method:
(§1)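 Biosensor strains express click-beetle luciferase (lucGR), whose light output needs externally added D-luciferin; light rises when a damaged membrane lets substrate in. Cell suspension with 1 mM D-luciferin is added to the analytes, and luminescence is read every second for 180 s. Signal is normalized to an untreated water control. Cell density is about 100-fold that of the MIC assay, with at least three independent experiments.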

Data set [2] relates to Escherichia coli. Description: Disruption of inner membrane integrity in Escherichia coli K12 (ATCC MC1061) transfected with pCGLS-1 measured by luciferase based bioluminescence assay. The class given is functional. The essentials: as §1
Data set [3] has as its system Escherichia coli. Description: Antibacterial activity against Escherichia coli ATCC 25922 incubated for 48 hrs and measured by broth microdilution assay. The class given is functional. The gist of the method:
(§2)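 MICs in µg/mL were measured against the reference strains S. aureus ATCC 9144, B. subtilis 168, E. coli ATCC 25922 and P. aeruginosa ATCC 27853. Compounds were tested as di-TFA salts.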

Data set [4] in a line: Solubility in pure water. The data set is classed as physicochemical.
A further data set has as its system Pseudomonas aeruginosa. The data set is described as follows: Antibacterial activity against Pseudomonas aeruginosa ATCC 27853 incubated for 48 hrs and measured by broth microdilution assay. The class given is functional. The essentials: as §2
In data set [5] the test system is Bacillus subtilis. The data set is described as follows: Antibacterial activity against Bacillus subtilis 168 incubated for 48 hrs and measured by broth microdilution assay. The class given is functional. The gist of the method: as §2
Data set [6] is described as follows: Selectivity index, ratio HC50 for hemolytic activity in human RBC to MIC for antibacterial activity against Pseudomonas aeruginosa ATCC 27853. The class given is toxicity. The settings on record: human red blood cells (erythrocytes). The essentials: (§3)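 SI is the ratio of RBC lysis EC50 to MIC for each reference strain.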
Data set [7] in a line: Selectivity index, ratio HC50 for hemolytic activity in human RBC to MIC for antibacterial activity against Bacillus subtilis 168. The class given is toxicity. The settings on record: human red blood cells (erythrocytes). The gist of the method: as §3
Another data set has as its system Staphylococcus aureus. Description: Antibacterial activity against Staphylococcus aureus ATCC 9144 incubated for 48 hrs and measured by broth microdilution assay. The class given is functional. The essentials:
as §2

The test system of a further data set is Erythrocyte. Description: (§4) Hemolytic activity in human RBC measured after 1 hr by microplate reader method. The data set is classed as toxicity, cell-based. The note with it: erythrocyte. The essentials:
(§5)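 Human red blood cell lysis was used as the cytotoxicity read-out, expressed as EC50 in µg/mL. The highest concentration tested was 500 µM. Compounds were tested as di-TFA salts.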

A short description of data set [8]: Selectivity index, ratio HC50 for hemolytic activity in human RBC to MIC for antibacterial activity against Staphylococcus aureus ATCC 9144. The class given is toxicity. The settings on record: human red blood cells (erythrocytes). The essentials:
as §3

The nature of data set [9]: Selectivity index, ratio HC50 for hemolytic activity in human RBC to MIC for antibacterial activity against Escherichia coli ATCC 25922. The class given is toxicity. The note with it: human red blood cells (erythrocytes). The gist of the method: as §3
Data set [10] concerns Bacillus subtilis. The data set is described as follows: Antibacterial activity against Bacillus subtilis 168 (ATCC 23857) expressing lux operon in sacA locus (PliaG) assessed as decrease in bacterial viability at 3.2 to 51.2 ug/ml. The data set is classed as functional, organism-based. The settings on record: dose 3.2-51.2 µg/ml. The essentials:
(§6)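 Biosensor strains (B. subtilis 168; E. coli K12) carry the Photorhabdus luminescens lux operon, so no substrate is added. Cell suspension, about 100-fold denser than in the MIC assay, was added to the analytes. Light was read every second for 180 s, normalized to an untreated water control and reported as RLU. At least three independent experiments were run.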

Data set [11] concerns Escherichia coli. Description: Disruption of inner membrane integrity in Escherichia coli K12 (ATCC MC1061) transfected with pCGLS-1 at 6.4 to 12.8 times MIC measured by luciferase based bioluminescence assay. The data set is classed as functional, organism-based. The note with it: DDE = dose-dependent effect. The gist of the method:
(§7)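 Membrane integrity was read with click beetle lucGR luciferase biosensor strains. Cell suspension containing 1 mM D-luciferin was added to the analytes. Luminescence was read every second for 180 s, normalized to an untreated water control and reported as RLU. At least three independent experiments were run.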

Data set [12] deals with Bacillus subtilis. Description: Disruption of inner membrane integrity in Bacillus subtilis 168 (ATCC 23857) at 1.56 to 50 ug/ml measured by luciferase based bioluminescence assay. The data set is classed as functional, organism-based. The settings on record: dose 1.56-50 µg/ml. The essentials:
as §7

Data set [13] relates to Escherichia coli. Description: Disruption of outer membrane integrity in Escherichia coli K12 (ATCC MC1061) transfected with pCGLS-1 at 3.2 ug/ml measured by NPN based fluorescence assay. The note with it: dose 3.2 µg/ml, DDE = dose-dependent effect. The data set is classed as functional, organism-based. The essentials: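 E. coli K12 outer membrane permeability was measured by 1-N-phenylnaphthylamine uptake. Cell suspension with 20 µM NPN was added to the analytes. Fluorescence was read every second for 180 s, normalized to an untreated water control and reported as RFU. At least three independent experiments were run.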

The subject of data set [14] is Escherichia coli. The data set is described as follows: Antibacterial activity against Escherichia coli K12 (ATCC MC1061) transfected with pCGLS-1 assessed as decrease in bacterial viability at 3.2 to 51.2 ug/ml. The data set is classed as functional, organism-based. The note with it: dose 3.2-51.2 µg/ml. The essentials:
as §6

A short description of data set [15]: as §4. The data set is classed as toxicity, cell-based, Erythrocyte. The settings on record: human, human red blood cells (erythrocytes). The essentials: as §5
For data set [16], the system named is Escherichia coli. The data set is described as follows: Antibacterial activity against in Escherichia coli K12 (ATCC MC1061) transfected with pCGLS-1 assessed as decrease in cell viability at 25.6 to 51.2 ug/ml measured by NPN based fluorescence assay. The data set is classed as functional, organism-based. The note with it: dose 25.6-51.2 µg/ml. The essentials:
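At the end of the NPN outer membrane assay in E. coli K12, a 10 µL sample was spotted on an agar plate to assess bacterial viability.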

In brackets after ≈: the same amount, converted by molar mass. Activity calls are given as the source filed them. No cut-off for these calls is given here.

Turning to `N=C(NCCCCCCNC(=N)NC(=N)Nc1ccc(Cl)cc1)NC(=N)Nc1ccc(Cl)cc1` [CHLORHEXIDINE], the MIC in the data set on Bacillus subtilis [1] and against Escherichia coli [2] was 1.5 µg/mL (≈ 2.97 µM) each time.
As to `N=C(N)NCCCN1C(=O)N(CCCNC(=N)N)C(=O)C(Cc2cc(C(F)(F)F)cc(C(F)(F)F)c2)(Cc2cc(C(F)(F)F)cc(C(F)(F)F)c2)C1=O.O=C(O)C(F)(F)F.O=C(O)C(F)(F)F`, the MIC is 8 µg/mL against Escherichia coli [3], 16 µg/mL in the data set on Pseudomonas aeruginosa, 2 µg/mL against Bacillus subtilis [5] and 4 µg/mL against Staphylococcus aureus. The compound further came in with a solubility in [4] of less than 1000 µg/mL. Also, the selectivity ratio in data set [6] was 28; in data set [7], 222; in data set [8], 111; in data set [9] it was 56. In the data set on Erythrocyte, this compound yielded an EC50 of 445 µg/mL.
As for `N=C(N)NCCCCN1C(=O)N(CCCCNC(=N)N)C(=O)C(Cc2ccc(C(F)(F)F)cc2)(Cc2cc(Br)cc(Br)c2)C1=O.O=C(O)C(F)(F)F.O=C(O)C(F)(F)F` (configuration not stated), the MIC against Escherichia coli [3] was found to be 2 µg/mL; in the data set with Pseudomonas aeruginosa it was 16 µg/mL; with Bacillus subtilis [5], 4 µg/mL; against Staphylococcus aureus it was 2 µg/mL. The outcome with Bacillus subtilis [10], in the data set with Bacillus subtilis [12], in the data set with Escherichia coli [14] and in the data set on Escherichia coli [16] was Active. For the same compound, the Activity result in the data set on Escherichia coli [11] and with Escherichia coli [13] was “Dde” throughout. Besides, the selectivity ratio in data set [6] amounted to 10; in data set [7], 40; in data set [8], 81; in data set [9], 81. Moreover, in data set [15], the EC50 at 1 h stood at 161 µg/mL.

The values are drawn from ChEMBL document CHEMBL5108036, “A concise SAR-analysis of antimicrobial cationic amphipathic barbiturates for an improved activity-toxicity profile” (Eur J Med Chem, 2022).
